Reference: ChEMBL document CHEMBL5712080, “PRMT5 promotes cell proliferation by inhibiting BTG2 expression via the ERK signaling pathway in hepatocellular carcinoma” (Cancer Med, 2018)
The source made the active and inactive calls.

Columns and labels:
[1] = target: Protein arginine N-methyltransferase 5 (Homo sapiens) (UniProt O14744); test: Inhibition of PRMT5 in human SK-HEP1 cells assessed as upregulation of ERK phosphorylation level at 500 nM for 4 days by Western blot analysis; assay type: cell-based; settings: time 4.0 day
Sequence of Protein arginine N-methyltransferase 5 (Homo sapiens) (O14744 whole entry): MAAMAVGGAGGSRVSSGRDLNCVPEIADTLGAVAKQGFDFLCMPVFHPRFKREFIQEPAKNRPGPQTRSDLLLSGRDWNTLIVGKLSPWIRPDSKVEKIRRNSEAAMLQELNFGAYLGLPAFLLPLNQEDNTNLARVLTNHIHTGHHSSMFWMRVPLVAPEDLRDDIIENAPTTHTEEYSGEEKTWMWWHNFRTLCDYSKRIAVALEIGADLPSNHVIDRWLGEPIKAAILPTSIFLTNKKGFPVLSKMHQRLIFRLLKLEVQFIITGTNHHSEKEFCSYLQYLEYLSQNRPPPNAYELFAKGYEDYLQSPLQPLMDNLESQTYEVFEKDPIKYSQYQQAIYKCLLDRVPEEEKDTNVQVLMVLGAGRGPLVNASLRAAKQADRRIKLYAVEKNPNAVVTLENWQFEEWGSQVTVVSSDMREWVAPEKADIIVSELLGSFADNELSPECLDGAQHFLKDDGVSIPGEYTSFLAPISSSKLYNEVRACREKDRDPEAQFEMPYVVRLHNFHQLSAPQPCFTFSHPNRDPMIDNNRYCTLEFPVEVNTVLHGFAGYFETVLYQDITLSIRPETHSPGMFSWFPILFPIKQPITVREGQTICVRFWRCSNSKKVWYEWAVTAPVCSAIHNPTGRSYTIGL

[2] = target: Protein arginine N-methyltransferase 5 (Homo sapiens) (UniProt O14744); test: Inhibition of PRMT5 in human Huh-7 cells assessed as upregulation of BTG2 protein level at 500 nM for 4 days by Western blot analysis; assay type: cell-based; settings: time 4.0 day
SK-HEP1 [3] = test: Reversal of BTG2 protein level in human SK-HEP1 cells at 500 nM for 4 days in presence of PD184352 by Western blotting analysis; assay type: functional, cell-based; settings: time 4.0 day
Huh-7 [4] = test: Reversal of ERK phosphorylation level in human Huh-7 cells at 500 nM for 4 days in presence of PD184352 by Western blotting analysis; assay type: functional, cell-based; settings: time 4.0 day
[5] = target: Protein arginine N-methyltransferase 5 (Homo sapiens) (UniProt O14744); test: Inhibition of PRMT5 in human Huh-7 cells assessed as H4R3me2s protein level at 500 nM for 4 days by Western blot analysis; assay type: cell-based; settings: time 4.0 day
[6] = target: Protein arginine N-methyltransferase 5 (Homo sapiens) (UniProt O14744); test: Inhibition of PRMT5 in human SK-HEP1 cells assessed as upregulation of BTG2 protein level at 500 nM for 4 days by Western blot analysis; assay type: cell-based; settings: time 4.0 day
Huh-7 [7] = test: Reversal of H4R3me2s level in human Huh-7 cells at 500 nM for 4 days in presence of PD184352 by Western blotting analysis; assay type: functional, cell-based; settings: time 4.0 day
[8] = target: Protein arginine N-methyltransferase 5 (Homo sapiens) (UniProt O14744); test: Inhibition of PRMT5 in human SK-HEP1 cells assessed as H4R3me2s protein level at 500 nM for 4 days by Western blot analysis; assay type: cell-based; settings: time 4.0 day
SK-HEP1 [9] = test: Reversal of ERK phosphorylation level in human SK-HEP1 cells at 500 nM for 4 days in presence of PD184352 by Western blotting analysis; assay type: functional, cell-based; settings: time 4.0 day
[10] = target: Protein arginine N-methyltransferase 5 (Homo sapiens) (UniProt O14744); test: Inhibition of PRMT5 in human Huh-7 cells assessed as upregulation of ERK phosphorylation level at 500 nM for 4 days by Western blot analysis; assay type: cell-based; settings: time 4.0 day
SK-HEP1 [11] = test: Reversal of H4R3me2s level in human SK-HEP1 cells at 500 nM for 4 days in presence of PD184352 by Western blotting analysis; assay type: functional, cell-based; settings: time 4.0 day
Huh-7 [12] = test: Reversal of BTG2 protein level in human Huh-7 cells at 500 nM for 4 days in presence of PD184352 by Western blotting analysis; assay type: functional, cell-based; settings: time 4.0 day
SK-HEP1 [13] = test: Upregulation of BTG2 protein in PRMT5 knockdown human SK-HEP1 cells at 20 microM for 24 hrs by Western blot analysis; assay type: functional, cell-based
How it was run: (§1)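 Huh7 or SK-Hep1 cells stably carrying lentiviral shRNA against PRMT5, selected 2 weeks in puromycin (final 1 μg/mL), grown in DMEM/10% FBS at 37°C, 5% CO2. Cells pretreated 24 h with 20 μM PD184352 (ERK phosphorylation inhibitor). RIPA lysates run on 8–12% SDS-PAGE, PVDF, 5% milk block, primary antibody overnight at 4°C, HRP secondary, chemiluminescent detection. Histone 3 was the nuclear loading control.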

Huh-7 [14] = test: Upregulation of BTG2 protein in PRMT5 knockdown human Huh-7 cells at 20 microM for 24 hrs by Western blot analysis; assay type: functional, cell-based; how it was run: as §1

O=C(NC[C@H](O)CN1CCc2ccccc2C1)c1ccnc(NC2CCC2)c1
active: inhibition [1] | inhibition [2] | Activity (SK-HEP1 [3]) | Activity (Huh-7 [4]) | inhibition [5] | inhibition [6] | Activity (Huh-7 [7]) | inhibition [8] | Activity (SK-HEP1 [9]) | inhibition [10] | Activity (SK-HEP1 [11]) | Activity (Huh-7 [12])

O=C(NOCC1CC1)c1ccc(F)c(F)c1Nc1ccc(I)cc1Cl
active: Activity (SK-HEP1 [13]) | Activity (Huh-7 [14])
